Common to all, as to type: ADME, organism-based
Data set [1] deals with Homo sapiens. Briefly: Clearance in iv dosed critically ill patient with acute kidney injury during extended daily diafiltration. The settings on record: in vivo. The method in brief: (§1)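 Patients were 14 critically ill adults with AKI on EDD-f, 28 doses in total. Gentamicin was given as a 30-min central venous infusion. Arterial plasma was sampled predose and at 15, 30, 60, 120, 180, 300, 480 and 600 min, plus samples between EDD-f sessions. Plasma levels were measured by Synchron LX assay (LOD 0.3 mg/liter). A two-compartment NONMEM model (FOCE with interaction) was fitted with EDD-f as a covariate.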

The test system of data set [2] is Homo sapiens. The data set can be described thus: Half life in iv dosed critically ill patient with acute kidney injury during extended daily diafiltration. The settings on record: in vivo. The method in brief: as §1
The subject of data set [3] is Homo sapiens. Briefly: Clearance iv dosed in critically ill patient with acute kidney injury. The settings on record: in vivo. The essentials: as §1
For data set [4], the system named is Homo sapiens. The data set can be described thus: Half life in iv dosed critically ill patient with acute kidney injury. The settings on record: in vivo. The method in brief:
as §1

In data set [5] the test system is Homo sapiens. The data set can be described thus: AUC (0 to 24 hrs) in critically ill patient with acute kidney injury at 4 mg/kg, iv administered as 30 mins infusion. On the set-up: time < 24 hr, dose 4 mg/kg, route intravenous. The following applies: in vivo. The method in brief:
(§2)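 Monte Carlo simulation in NONMEM from the final covariate population model. 1,000 simulated subjects per regimen, modelled on a person (70 kg, BMI 23.6 kg/m²). Weight-based doses were given at EDD-f start or 30 min, 1 h, 2 h or 4 h before a 10-h EDD-f session, every 24 h or every 48 h. Targets were Cmax and AUC0-24, assuming an MIC of 1 mg/liter.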

Data set [6] concerns Homo sapiens. Briefly: AUC (0 to 24 hrs) in critically ill patient with acute kidney injury at 5 mg/kg, iv administered as 1 hr infusion. Details: dose 5 mg/kg, route intravenous. The following applies: in vivo. The essentials: as §2
The subject of data set [7] is Homo sapiens. The data set can be described thus: Cmax in critically ill patient with acute kidney injury at 4 mg/kg, iv administered as 30 mins infusion. On the set-up: dose 4 mg/kg, route intravenous. The settings on record: in vivo, 0.5 h. The essentials: as §2
Data set [8] relates to Homo sapiens. Briefly: Cmax in critically ill patient with acute kidney injury at 5 mg/kg, iv administered as 1 hr infusion. On the set-up: dose 5 mg/kg, route intravenous. The settings on record: in vivo. The method in brief:
as §2

Data set [9] deals with Homo sapiens. The data set can be described thus: AUC (0 to 24 hrs) in critically ill patient with acute kidney injury at 5 mg/kg, iv administered every 24 hrs. The settings on record: in vivo. Details: time < 24 hr, dose 5 mg/kg, route intravenous. The method in brief: as §2
Data set [10] relates to Homo sapiens. Briefly: AUC (0 to 24 hrs) in critically ill patient with acute kidney injury at 6 mg/kg, iv administered every 48 hrs. On the set-up: time < 24 hr, dose 6 mg/kg, route intravenous. The following applies: in vivo. The essentials:
as §2

Data set [11] has as its system Homo sapiens. Briefly: Cmax in critically ill patient with acute kidney injury at 5 mg/kg, iv administered every 24 hrs. Details: dose 5 mg/kg, route intravenous. The settings on record: in vivo. The essentials: as §2
Data set [12] has as its system Homo sapiens. Briefly: Cmax in critically ill patient with acute kidney injury at 6 mg/kg, iv administered every 48 hrs. Details: dose 6 mg/kg, route intravenous. The following applies: in vivo. The method in brief:
as §2

For GENTAMICIN, the CL in data set [1] was 2.54 L/h; in data set [3], 0.23 L/h. In addition, the t1/2 in data set [2] turned out to be 13.8 h; in [4], 153.4 h. For the same sequence, the exposure (AUC) (in general, the area under the concentration-time curve, a measure of exposure) turned out to be 70000 ng·h/mL in data set [5], 70000 ng·h/mL in [7], 135700 ng·h/mL in [9] and 88700 ng·h/mL in data set [10]. Also, the Cmax in data set [6], in [8], in data set [11] and in [12] was above 10000 ng/mL each time.
